From ChEMBL document CHEMBL1132277, “Probing the binding of indolactam-V to protein kinase C through site-directed mutagenesis and computational docking simulations” (J Med Chem, 1999)

Legend:
[1] = biological target: T1, Protein kinase C delta type (Mus musculus, UniProt P28867); test: Binding of Indolactam-V(ILV) to mutant Protein kinase C delta C1b domain (Pro11 to Gly)
Summary of the method: (§1)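 GST fusions of PKCδ C1b domains (wild type or point mutants) expressed in E. coli, used purified or as total lysates. Incubated 5 min at 18 °C with [3H]PDBu, phosphatidylserine, 1 mM EGTA and varying unlabelled (–)-ILV. Bound ligand separated by 35% poly(ethylene glycol) precipitation and centrifugation, then supernatant and pellet counted. Final ligand concentrations used in calculations. Where [3H]PDBu binding was insufficient, ILV affinity was left undetermined.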

[2] = biological target: T1, Protein kinase C delta type; test: Binding of Indolactam-V(ILV) to mutant Protein kinase C delta C1b domain (Thr12 to Gly); summary of the method: as §1
[3] = biological target: T1, Protein kinase C delta type; test: Binding of Indolactam-V(ILV) to mutant Protein kinase C delta C1b domain (Gln27 to Val); summary of the method: as §1
[4] = biological target: T1, Protein kinase C delta type; test: Binding of Indolactam-V(ILV) to mutant Protein kinase C delta C1b domain (Leu20 to Gly); summary of the method: as §1
[5] = biological target: T1, Protein kinase C delta type; test: Binding of Indolactam-V(ILV) to mutant Protein kinase C delta C1b domain (Phe13 to Gly); summary of the method: as §1
[6] = biological target: T1, Protein kinase C delta type; test: Binding of Indolactam-V(ILV) to mutant Protein kinase C delta C1b domain (Tyr8 to Gly); summary of the method: as §1
[7] = biological target: T1, Protein kinase C delta type; test: Binding of Indolactam-V(ILV) to wild-type Protein kinase C delta C1b domain; summary of the method: as §1

T1 sequence (P28867 whole entry, the tested form may be a part): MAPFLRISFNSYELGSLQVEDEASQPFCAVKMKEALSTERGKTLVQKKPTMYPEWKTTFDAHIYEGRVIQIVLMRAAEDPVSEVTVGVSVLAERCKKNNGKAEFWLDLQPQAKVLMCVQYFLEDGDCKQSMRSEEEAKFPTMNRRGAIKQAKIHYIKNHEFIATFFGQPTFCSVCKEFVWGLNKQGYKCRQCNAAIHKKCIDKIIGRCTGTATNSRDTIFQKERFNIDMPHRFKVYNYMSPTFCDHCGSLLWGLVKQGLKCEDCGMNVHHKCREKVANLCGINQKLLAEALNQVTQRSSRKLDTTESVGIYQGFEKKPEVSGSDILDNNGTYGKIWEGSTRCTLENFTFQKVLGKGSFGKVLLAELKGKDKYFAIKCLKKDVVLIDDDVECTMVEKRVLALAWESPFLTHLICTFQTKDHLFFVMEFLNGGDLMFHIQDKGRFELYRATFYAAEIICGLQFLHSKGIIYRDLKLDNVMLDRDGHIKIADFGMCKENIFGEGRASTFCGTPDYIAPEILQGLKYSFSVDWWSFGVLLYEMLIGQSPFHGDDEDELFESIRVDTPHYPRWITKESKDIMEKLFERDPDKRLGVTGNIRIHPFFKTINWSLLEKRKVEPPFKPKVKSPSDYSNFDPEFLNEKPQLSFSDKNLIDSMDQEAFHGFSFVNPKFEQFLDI

CC(C)[C@H]1C(=O)N[C@H](CO)Cc2c[nH]c3cccc(c23)N1C [INDOLACTUM]
Ki [1]: 7080 nM | Ki [2]: 25.3 nM | Ki [3]: 1100 nM | Ki [4]: 66.2 nM | Ki [5]: 10.9 nM | Ki [6]: 658 nM | Ki [7]: 2.01 nM
